The source of these data is ChEMBL document CHEMBL1135434, “An algorithm-directed two-component library synthesized via solid-phase methodology yielding potent and orally bioavailable p38 MAP kinase inhibitors” (J Med Chem, 2002).

The target of one data set is MAP kinase p38 (Mus musculus, UniProt P47811+O08911+Q9WUI1+Q9Z1B7). The data set can be described thus: Inhibition of murine Mitogen-activated protein kinase p38. In kind it is protein assay. An outline of the steps: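 Mouse p38 enzyme, 40 ng/well, run for 1 h at room temperature. ATF-2 (50 µg/mL) coated on plates as substrate. Buffer: 25 mM Hepes pH 7.7, 25 mM MgCl2, 2 mM DTT, 1 mM sodium orthovanadate, 100 µM ATP. Phospho-ATF-2 detected with a rabbit phospho-specific antibody, then a europium-labelled anti-rabbit secondary, read by DELFIA fluorescence. Mean ± SEM, n = 3.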

For data set [1], the species on record is Rattus norvegicus. The data set can be described thus: PK study was carried to determine AUC (area under curve) value in rat. It is filed as ADME, organism-based. Details: concentration or dose not given beside the values. The note with it: in vivo. An outline of the steps:
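Three rats dosed at 1 mg/kg, either orally as a methylcellulose suspension or iv as a solution in N-methylpyrrolidone. Blood sampled at intervals over 24 h and assayed for compound. Results averaged, n = 3.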

In data set [2] the target is T1, Tumor necrosis factor (Mus musculus) (UniProt P06804).
T1 sequence (whole entry): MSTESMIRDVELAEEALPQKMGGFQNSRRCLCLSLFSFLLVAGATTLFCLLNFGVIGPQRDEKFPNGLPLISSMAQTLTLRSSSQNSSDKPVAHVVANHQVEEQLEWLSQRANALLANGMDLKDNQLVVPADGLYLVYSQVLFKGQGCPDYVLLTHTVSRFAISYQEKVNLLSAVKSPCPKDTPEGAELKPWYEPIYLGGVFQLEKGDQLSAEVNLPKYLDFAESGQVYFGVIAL
The data set can be described thus: Effective dose against LPS-stimulated Tumor necrosis factor, alpha release in mice dosed orally, 30 min prior to LPS challenge (0.1 mg/kg, ip). It is filed as functional, organism-based. An outline of the steps:
(§1)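 Balb/c mice dosed orally 30 min before ip LPS (0.1 mg/kg). Serum TNFα measured 90 min after LPS. Means, n = 3.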

A short description of data set [3]: PK study was carried to determine the relative absorption ranking in rat. It is filed as ADME, organism-based. The note with it: plasma, read-out: Cp max.
In data set [4] the test system is Rattus norvegicus. The data set can be described thus: Effective dose for suppressing paw swelling in an in vivo SCW (streptococcal cell wall) induced arthritis model in Lewis rat; value ranges from 10-30. It is filed as functional.
Data set [5] concerns the target T1, Tumor necrosis factor (Mus musculus). The experiment in a line: Effective dose against LPS-stimulated Tumor necrosis factor, alpha release in mice dosed orally, 30 min prior to LPS challenge (0.1 mg/kg, ip); value ranges from 3-10. It is filed as functional, organism-based. An outline of the steps: as §1

As usually defined, the IC50 is the concentration at which inhibition is half-maximal. For orientation: AUC means the area under the concentration-time curve, a measure of exposure. The ED50 is the midpoint of the dose-response relation.

In turn, `COCCCNc1nccc(-c2[nH]c([C@H]3OC[C@@](C)(C(=O)NCCOC)CO3)nc2-c2ccc(F)cc2)n1` came in with an IC50 against MAP kinase p38 of 127 nM. For the same compound, the AUC in the data set filed under Rattus norvegicus [1] came to 138 ng·h/mL. Also, the ED50 in data set [2] turned out to be 5 mg/kg. The Cmax in data set [3] stood at 89 ng/mL.

In the case of `C[C@]1(C(=O)NC2CC2)CO[C@H](c2nc(-c3ccc(F)cc3)c(-c3ccnc(NCC4CC4)n3)[nH]2)OC1`, the IC50 at MAP kinase p38 was 5 nM. This compound gave an AUC in the data set filed under Rattus norvegicus [1] of 288 ng·h/mL. Also, the ED50 in data set [2] is 5 mg/kg. Further, in data set [3], the Cmax turned out to be 91 ng/mL.

With `C[C@]1(C(=O)N2CCOCC2)CO[C@H](c2nc(-c3ccc(F)cc3)c(-c3ccncc3)[nH]2)OC1` [listing 1 of 2 here], the area under the curve (AUC) in the data set listed under Rattus norvegicus [1] was determined as 247 ng·h/mL. Moreover, the Cmax in data set [3] came out at 60 ng/mL.

On to `CN1CCN(C(=O)[C@]2(C)CO[C@@H](c3nc(-c4ccc(F)cc4)c(-c4ccnc(NCC5CC5)n4)[nH]3)OC2)CC1`, for which the IC50 against MAP kinase p38 is recorded as 4 nM. For the same compound, the 50% effective dose (ED50) with Rattus norvegicus [4] came to 30 mg/kg; in data set [2], 10 mg/kg. In addition, the AUC in the data set listed under Rattus norvegicus [1] was found to be 541 ng·h/mL. Also, the Cmax in data set [3] was 221 ng/mL.

Regarding `C[C@]1(C(=O)N2CCOCC2)CO[C@H](c2nc(-c3ccc(F)cc3)c(-c3ccncc3)[nH]2)OC1` [listing 2 of 2 here], it took a dose of 10 mg/kg to reach the 50% effect level in data set [5] (ED50).

`C=CCNc1nccc(-c2[nH]c([C@H]3OC[C@@](C)(C(=O)NCCOC)CO3)nc2-c2ccc(F)cc2)n1` registered an IC50 against MAP kinase p38 of 62 nM. In the data set filed under Rattus norvegicus [1], this compound gave an AUC of 169 ng·h/mL. This compound also had an ED50 in data set [2] of 0.2 mg/kg. For the same compound, the Cmax in data set [3] is 95 ng/mL.

At MAP kinase p38, `CCCNC(=O)[C@]1(C)CO[C@@H](c2nc(-c3ccc(F)cc3)c(-c3ccnc(NCc4ccco4)n3)[nH]2)OC1` yielded an IC50 of 6 nM. Besides, the AUC in the data set filed under Rattus norvegicus [1] was 257 ng·h/mL. The Cmax in data set [3] is 39 ng/mL.

The compound `CN(C)C(=O)[C@]1(C)CO[C@@H](c2nc(-c3ccc(F)cc3)c(-c3ccnc(NCC4CC4)n3)[nH]2)OC1` displayed an IC50 on MAP kinase p38 of 6 nM. Besides, the AUC in the data set filed under Rattus norvegicus [1] was determined as 276 ng·h/mL. This compound showed an ED50 in data set [2] of 9 mg/kg. For the same compound, in data set [3], the Cmax was 29 ng/mL.

At MAP kinase p38, `COCCNc1nccc(-c2[nH]c([C@H]3OC[C@@](C)(C(=O)NCC4CC4)CO3)nc2-c2ccc(F)cc2)n1` gave an IC50 of 47 nM. The compound further yielded an exposure (AUC) in the data set listed under Rattus norvegicus [1] of 121 ng·h/mL. In data set [2], this compound showed a 50% effective dose (ED50) of 3 mg/kg. For the same compound, the Cmax in data set [3] was found to be 62 ng/mL.

In the case of `CCCNC(=O)[C@]1(C)CO[C@@H](c2nc(-c3ccc(F)cc3)c(-c3ccnc(NCCCOC)n3)[nH]2)OC1`, the IC50 at MAP kinase p38 is recorded as 6 nM. This compound had an exposure (AUC) in the data set listed under Rattus norvegicus [1] of 738 ng·h/mL. Further, the ED50 in data set [2] is 6 mg/kg. Besides, the Cmax in data set [3] worked out at 270 ng/mL.

Take `CC(C)NC(=O)[C@]1(C)CO[C@@H](c2nc(-c3ccc(F)cc3)c(-c3ccnc(NCC4CC4)n3)[nH]2)OC1`: the IC50 on MAP kinase p38 came out at 12 nM. The AUC in the data set filed under Rattus norvegicus [1] was 412 ng·h/mL. In addition, in data set [2], it took a dose of 0.7 mg/kg to reach the 50% effect level (ED50). For the same compound, the Cmax in data set [3] came out at 141 ng/mL.

`CS(=O)(=O)O.C[C@]1(C(=O)N2CCOCC2)CO[C@H](c2nc(-c3ccc(F)cc3)c(-c3ccncc3)[nH]2)OC1` returned an IC50 at MAP kinase p38 of 110 nM. Moreover, the AUC in the data set filed under Rattus norvegicus [1] was found to be 628 ng·h/mL. Moreover, in data set [3], the Cmax was 277 ng/mL.

On MAP kinase p38, `CN(C)C(=O)[C@]1(C)CO[C@@H](c2nc(-c3ccc(F)cc3)c(-c3ccnc(NCc4ccccn4)n3)[nH]2)OC1` registered an IC50 of 4 nM. Also, the AUC in the data set filed under Rattus norvegicus [1] was found to be 529 ng·h/mL. The same compound showed an ED50 in data set [2] of 8 mg/kg. Moreover, in data set [3], the Cmax was determined as 110 ng/mL.
